Reference: ChEMBL document CHEMBL1944562, “Design, synthesis of some new (2-aminothiazol-4-yl)methylester derivatives as possible antimicrobial and antitubercular agents” (2012)
≈ marks a conversion by molar mass, not a printed value.

Tests used:
Assay type in all cases: functional
[1] = tested on: Mycolicibacterium smegmatis; experiment: Antitubercular activity against Mycobacterium smegmatis ATCC 19420 after 7 days by resazurin assay; conditions: ATCC 19420, 168 h
Procedure, shortened: (§1)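 Middlebrook 7H9 broth with 10% OADC, culture adjusted to McFarland 2. 50 µL culture added to 150 µL fresh medium. Stocks at 2 mg/mL in DMF, tested first at 1, 10 and 100 µg/mL, then at 0.3125-5 µg/mL. DMF controls. After 7 days at 37 °C, 0.01% resazurin added. Blue-to-pink change read for MIC.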

[2] = tested on: Mycolicibacterium fortuitum; experiment: Antitubercular activity against Mycobacterium fortuitum ATCC 19542 after 7 days by resazurin assay; conditions: ATCC 19542, 168 h; procedure, shortened: as §1
[3] = tested on: Mycobacterium tuberculosis; experiment: Antitubercular activity against Mycobacterium tuberculosis H37Rv assessed as growth inhibition after 7 days by resazurin assay
Procedure, shortened: (§2)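 M. tuberculosis H37Rv ATCC 27294 grown in Middlebrook 7H9 broth with 10% OADC and adjusted to McFarland 2. Culture was diluted 1:4 into fresh medium. Compounds came from 2 mg/mL DMF stocks, screened first at 1, 10 and 100, then at 0.3125–5. DMF-only controls were included. After 7 days at 37 °C, 0.01% resazurin was added; a blue-to-pink change marked growth, and the MIC was read.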

Escherichia coli [4] = experiment: Antibacterial activity against Escherichia coli ATCC 25922 after 16 to 18 hrs by […]
Staphylococcus aureus [5] = experiment: Antibacterial activity against Staphylococcus aureus ATCC 25923 after 16 to 18 hrs by serial plate dilution method
Pseudomonas aeruginosa [6] = experiment: Antibacterial activity against Pseudomonas aeruginosa ATCC 27853 after 16 to 18 hrs by […]
Klebsiella pneumoniae [7] = experiment: Antibacterial activity against Klebsiella pneumoniae after 16 to 18 hrs by […]
Bacillus subtilis [8] = experiment: Antibacterial activity against Bacillus subtilis after 16 to 18 hrs by […]
Escherichia coli [9] = experiment: Antibacterial activity against Escherichia coli ATCC 25922 at MIC after 3 to 4 days
Procedure, shortened: (§3)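 Agar well diffusion on seeded agar plates, 20 mL agar per dish, dried 1 h at 37 °C. Wells punched and loaded with test compound in DMSO at its MIC. DMSO-only control. Plates run in triplicate and kept 3-4 days at 37 °C. Inhibition zone diameter measured.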

Staphylococcus aureus [10] = experiment: Antibacterial activity against Staphylococcus aureus ATCC 25923 at […] after 3 to 4 days; procedure, shortened: as §3
Pseudomonas aeruginosa [11] = experiment: Antibacterial activity against Pseudomonas aeruginosa ATCC 27853 at MIC after 3 to 4 days; procedure, shortened: as §3
Klebsiella pneumoniae [12] = experiment: Antibacterial activity against Klebsiella pneumoniae at MIC after 3 to 4 days; procedure, shortened: as §3
Bacillus subtilis [13] = experiment: Antibacterial activity against Bacillus subtilis at MIC after 3 to 4 days; procedure, shortened: as §3
Aspergillus flavus [14] = experiment: Antifungal activity against Aspergillus flavus NCIM N0.524 after 3 to 4 days by serial plate dilution method
Aspergillus fumigatus [15] = experiment: Antifungal activity against Aspergillus fumigatus NCIM N0.902 after 3 to 4 days by serial plate dilution method
Talaromyces marneffei [16] = experiment: Antifungal activity against Penicillium marneffei after 3 to 4 days by serial plate dilution method
[17] = tested on: Trichophyton mentagrophytes; experiment: Antifungal activity against Trichophyton mentagrophytes after 3 to 4 days by serial plate dilution method
Candida albicans [18] = experiment: Antifungal activity against Candida albicans after 3 to 4 days by serial plate dilution method
Aspergillus flavus [19] = experiment: Antifungal activity against Aspergillus flavus NCIM N0.524 at MIC after 3 to 4 days
Procedure, shortened: (§4)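 Fungal suspension made by transferring a loopful of culture to 3 mL saline and seeding agar plates, 20 mL agar per dish, dried 1 h at 37 °C. Punched wells loaded with test compound in DMSO at its MIC. DMSO-only control. Triplicate plates held 3-4 days at 37 °C. Inhibition zone diameter measured.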

Aspergillus fumigatus [20] = experiment: Antifungal activity against Aspergillus fumigatus NCIM N0.902 at MIC after 3 to 4 days; procedure, shortened: as §4
Talaromyces marneffei [21] = experiment: Antifungal activity against Penicillium marneffei at MIC after 3 to 4 days; procedure, shortened: as §4
[22] = tested on: Trichophyton mentagrophytes; experiment: Antifungal activity against Trichophyton mentagrophytes at MIC after 3 to 4 days; procedure, shortened: as §4
Candida albicans [23] = experiment: Antifungal activity against Candida albicans at MIC after 3 to 4 days; procedure, shortened: as §4
[24] = tested on: Mycobacterium tuberculosis; experiment: Antitubercular activity against Mycobacterium tuberculosis H37Rv after 7 days by resazurin assay; conditions: 168 h; procedure, shortened: as §2

## Nc1nc(COC(=O)c2ccc3ccccc3c2)cs1
[1]
  MIC: 10 µg/mL (≈ 35.2 µM)
[2]
  MIC: 10 µg/mL (≈ 35.2 µM)
[3]
  growth inhibition (GI): <90%
Escherichia coli [4]
  MIC: 6.25 µg/mL (≈ 22 µM)
Staphylococcus aureus [5]
  MIC: 6.25 µg/mL (≈ 22 µM)
Pseudomonas aeruginosa [6]
  MIC: 6.25 µg/mL (≈ 22 µM)
Klebsiella pneumoniae [7]
  MIC: 6.25 µg/mL (≈ 22 µM)
Bacillus subtilis [8]
  MIC: 6.25 µg/mL (≈ 22 µM)
Escherichia coli [9]
  diameter of the inhibition zone (DIZ): 16 mm
Staphylococcus aureus [10]
  diameter of the inhibition zone (DIZ): 16 mm
Pseudomonas aeruginosa [11]
  diameter of the inhibition zone (DIZ): 16 mm
Klebsiella pneumoniae [12]
  diameter of the inhibition zone (DIZ): 16 mm
Bacillus subtilis [13]
  diameter of the inhibition zone (DIZ): 16 mm
Aspergillus flavus [14]
  MIC: 12.5 µg/mL (≈ 44 µM)
Aspergillus fumigatus [15]
  MIC: 12.5 µg/mL (≈ 44 µM)
Talaromyces marneffei [16]
  MIC: 12.5 µg/mL (≈ 44 µM)
[17]
  MIC: 12.5 µg/mL (≈ 44 µM)
Candida albicans [18]
  MIC: 6.25 µg/mL (≈ 22 µM)
Aspergillus flavus [19]
  diameter of the inhibition zone (DIZ): 11 mm
Aspergillus fumigatus [20]
  diameter of the inhibition zone (DIZ): 11 mm
Talaromyces marneffei [21]
  diameter of the inhibition zone (DIZ): 11 mm
[22]
  diameter of the inhibition zone (DIZ): 11 mm
Candida albicans [23]
  diameter of the inhibition zone (DIZ): 16 mm
[24]
  MIC: 2.5 µg/mL (≈ 8.79 µM)

## Nc1nc(COC(=O)c2ccc([N+](=O)[O-])cc2)cs1
[1]
  MIC: 10 µg/mL (≈ 35.8 µM)
[2]
  MIC: 10 µg/mL (≈ 35.8 µM)
[3]
  growth inhibition (GI): 90%
Escherichia coli [4]
  MIC: 12.5 µg/mL (≈ 44.8 µM)
Staphylococcus aureus [5]
  MIC: 25 µg/mL (≈ 89.5 µM)
Pseudomonas aeruginosa [6]
  MIC: 12.5 µg/mL (≈ 44.8 µM)
Klebsiella pneumoniae [7]
  MIC: 6.25 µg/mL (≈ 22.4 µM)
Bacillus subtilis [8]
  MIC: 12.5 µg/mL (≈ 44.8 µM)
Escherichia coli [9]
  diameter of the inhibition zone (DIZ): 11 mm
Staphylococcus aureus [10]
  diameter of the inhibition zone (DIZ): <10 mm
Pseudomonas aeruginosa [11]
  diameter of the inhibition zone (DIZ): 10 mm
Klebsiella pneumoniae [12]
  diameter of the inhibition zone (DIZ): 16 mm
Bacillus subtilis [13]
  diameter of the inhibition zone (DIZ): 10 mm
Aspergillus flavus [14]
  MIC: 6.25 µg/mL (≈ 22.4 µM)
Aspergillus fumigatus [15]
  MIC: 6.25 µg/mL (≈ 22.4 µM)
Talaromyces marneffei [16]
  MIC: 6.25 µg/mL (≈ 22.4 µM)
[17]
  MIC: 6.25 µg/mL (≈ 22.4 µM)
Candida albicans [18]
  MIC: 6.25 µg/mL (≈ 22.4 µM)
Aspergillus flavus [19]
  diameter of the inhibition zone (DIZ): 16 mm
Aspergillus fumigatus [20]
  diameter of the inhibition zone (DIZ): 16 mm
Talaromyces marneffei [21]
  diameter of the inhibition zone (DIZ): 16 mm
[22]
  diameter of the inhibition zone (DIZ): 16 mm
Candida albicans [23]
  diameter of the inhibition zone (DIZ): 16 mm
[24]
  MIC: 1 µg/mL (≈ 3.58 µM)

## Nc1nc(COC(=O)c2c(Cl)cc(Cl)cc2Cl)cs1
[1]
  MIC: > 100 µg/mL
[2]
  MIC: > 100 µg/mL
[3]
  growth inhibition (GI): <90%
Escherichia coli [4]
  MIC: 25 µg/mL (≈ 74 µM)
Staphylococcus aureus [5]
  MIC: 6.25 µg/mL (≈ 18.5 µM)
Pseudomonas aeruginosa [6]
  MIC: 25 µg/mL (≈ 74 µM)
Klebsiella pneumoniae [7]
  MIC: 12.5 µg/mL (≈ 37 µM)
Bacillus subtilis [8]
  MIC: 6.25 µg/mL (≈ 18.5 µM)
Escherichia coli [9]
  diameter of the inhibition zone (DIZ): <10 mm
Staphylococcus aureus [10]
  diameter of the inhibition zone (DIZ): 16 mm
Pseudomonas aeruginosa [11]
  diameter of the inhibition zone (DIZ): <10 mm
Klebsiella pneumoniae [12]
  diameter of the inhibition zone (DIZ): 11 mm
Bacillus subtilis [13]
  diameter of the inhibition zone (DIZ): 16 mm
Aspergillus flavus [14]
  MIC: 6.25 µg/mL (≈ 18.5 µM)
Aspergillus fumigatus [15]
  MIC: 6.25 µg/mL (≈ 18.5 µM)
Talaromyces marneffei [16]
  MIC: 6.25 µg/mL (≈ 18.5 µM)
[17]
  MIC: 6.25 µg/mL (≈ 18.5 µM)
Candida albicans [18]
  MIC: 6.25 µg/mL (≈ 18.5 µM)
Aspergillus flavus [19]
  diameter of the inhibition zone (DIZ): 16 mm
Aspergillus fumigatus [20]
  diameter of the inhibition zone (DIZ): 16 mm
Talaromyces marneffei [21]
  diameter of the inhibition zone (DIZ): 16 mm
[22]
  diameter of the inhibition zone (DIZ): 16 mm
Candida albicans [23]
  diameter of the inhibition zone (DIZ): 16 mm
[24]
  MIC: 10 µg/mL (≈ 29.6 µM)

## Nc1nc(COC(=O)c2ccccc2)cs1
[1]
  MIC: > 100 µg/mL
[2]
  MIC: > 100 µg/mL
[3]
  growth inhibition (GI): 0%
Escherichia coli [4]
  MIC: 25 µg/mL (≈ 107 µM)
Staphylococcus aureus [5]
  MIC: 6.25 µg/mL (≈ 26.7 µM)
Pseudomonas aeruginosa [6]
  MIC: 25 µg/mL (≈ 107 µM)
Klebsiella pneumoniae [7]
  MIC: 6.25 µg/mL (≈ 26.7 µM)
Bacillus subtilis [8]
  MIC: 6.25 µg/mL (≈ 26.7 µM)
Escherichia coli [9]
  diameter of the inhibition zone (DIZ): <10 mm
Staphylococcus aureus [10]
  diameter of the inhibition zone (DIZ): 16 mm
Pseudomonas aeruginosa [11]
  diameter of the inhibition zone (DIZ): <10 mm
Klebsiella pneumoniae [12]
  diameter of the inhibition zone (DIZ): 16 mm
Bacillus subtilis [13]
  diameter of the inhibition zone (DIZ): 16 mm
Aspergillus flavus [14]
  MIC: 25 µg/mL (≈ 107 µM)
Aspergillus fumigatus [15]
  MIC: 25 µg/mL (≈ 107 µM)
Talaromyces marneffei [16]
  MIC: 25 µg/mL (≈ 107 µM)
[17]
  MIC: 25 µg/mL (≈ 107 µM)
Candida albicans [18]
  MIC: 25 µg/mL (≈ 107 µM)
Aspergillus flavus [19]
  diameter of the inhibition zone (DIZ): <10 mm
Aspergillus fumigatus [20]
  diameter of the inhibition zone (DIZ): <10 mm
Talaromyces marneffei [21]
  diameter of the inhibition zone (DIZ): <10 mm
[22]
  diameter of the inhibition zone (DIZ): <10 mm
Candida albicans [23]
  diameter of the inhibition zone (DIZ): <10 mm
[24]
  MIC: > 100 µg/mL

## N#Cc1cccc(C(=O)OCc2csc(N)n2)n1
[1]
  MIC: > 100 µg/mL
[2]
  MIC: > 100 µg/mL
[3]
  growth inhibition (GI): <90%
Escherichia coli [4]
  MIC: 12.5 µg/mL (≈ 48 µM)
Staphylococcus aureus [5]
  MIC: 25 µg/mL (≈ 96.1 µM)
Pseudomonas aeruginosa [6]
  MIC: 25 µg/mL (≈ 96.1 µM)
Klebsiella pneumoniae [7]
  MIC: 25 µg/mL (≈ 96.1 µM)
Bacillus subtilis [8]
  MIC: 25 µg/mL (≈ 96.1 µM)
Escherichia coli [9]
  diameter of the inhibition zone (DIZ): 11 mm
Staphylococcus aureus [10]
  diameter of the inhibition zone (DIZ): <10 mm
Pseudomonas aeruginosa [11]
  diameter of the inhibition zone (DIZ): <10 mm
Klebsiella pneumoniae [12]
  diameter of the inhibition zone (DIZ): <10 mm
Bacillus subtilis [13]
  diameter of the inhibition zone (DIZ): <10 mm
Aspergillus flavus [14]
  MIC: 6.25 µg/mL (≈ 24 µM)
Aspergillus fumigatus [15]
  MIC: 12.5 µg/mL (≈ 48 µM)
Talaromyces marneffei [16]
  MIC: 6.25 µg/mL (≈ 24 µM)
[17]
  MIC: 12.5 µg/mL (≈ 48 µM)
Candida albicans [18]
  MIC: 25 µg/mL (≈ 96.1 µM)
Aspergillus flavus [19]
  diameter of the inhibition zone (DIZ): 16 mm
Aspergillus fumigatus [20]
  diameter of the inhibition zone (DIZ): 11 mm
Talaromyces marneffei [21]
  diameter of the inhibition zone (DIZ): 16 mm
[22]
  diameter of the inhibition zone (DIZ): 11 mm
Candida albicans [23]
  diameter of the inhibition zone (DIZ): <10 mm
[24]
  MIC: 10 µg/mL (≈ 38.4 µM)
